Test [1] has as its system S. sanguinis harboring toxicity reporter. Kind of test: Competence-coupled toxicity reporter growth assay. The settings on record: 5-FOA final 1 mg/mL in THY; OD600 at 12 h; WT S. sanguinis + RT; n = 3. It is filed as cell-based.
For another test, the system named is comCDE locus. Kind of test: Luciferase reporter assay of comCDE locus activation. It is filed as cell-based, S. sanguinis VMC66. To be noted: PcomCDEluc reporter; for activity relative to each other / activity class of CSP derivatives: luminescence, 20 min, 37 °C. Summed up: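 Overnight VMC66 PcomCDEluc reporter culture diluted 1:10 and held 30 min at 37 °C, 5% CO2. 198 μL per well received 2 μL DMSO or serially diluted synthetic peptide. After 20 min at 37 °C, 5% CO2, luminescence was read on a plate reader. EC50 values were fitted from three independent experiments.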

The test system of the next test is S. sanguinis. Kind of test: CSP-induced DNA transformation efficiency. Format: cell-based. The settings on record: C+Y media. Summed up: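 Cultures grown in THY or C+Y (a chemically defined medium with 2.2 g/L yeast extract) at 37 °C, 5% CO2. Diluted culture (500 μL) mixed with 113 nM CSP and 10 ng target DNA (linear knockout cassette or blank plasmid). Incubated a further 90 min, then plated on THY with selective antibiotic. Colonies counted after two days. Mean of three independent replicates with standard deviation.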

Regarding `O=C(O)c1[nH]c(=O)[nH]c(=O)c1F` [5’-FOA, 5-Fluoroorotic acid], the “competence-coupled growth defect with toxicity reporter, WT” value in test [1] is on record as “could induce significant growth defect in WT S. sanguinis background”. Consider H-DLRGVPNPWGWIFG-OH, for which the “potency of CSP analog lacking the C-terminal AA” value in the test on comCDE locus (Figure S1) is “significantly less-potent”.

As for H-DLRGVPNPWGWIFGR-OH [15mer], the “transformation efficiency, C+Y vs THY” value with S. sanguinis was “drop in transformation efficiency”. Further, in the test with comCDE locus, the “activity relative to each other / activity class of CSP derivatives” value is recorded as “similarly active”. Consider H-FWDLRGVPNPWGWIFGR-OH [17mer], for which the “activity relative to each other / activity class of CSP derivatives” value with comCDE locus was “inactive”. On the same count and under the same terms, next, H-TFWDLRGVPNPWGWIFGR-OH [18mer]: “inactive”.

Consider H-WDLRGVPNPWGWIFGR-OH [16mer], for which the “activity relative to each other / activity class of CSP derivatives” value in the test on comCDE locus was “similarly active”.

For the origin of these results see paper PMC10922391 (Cell chemical biology, 2023).
